Reference: ChEMBL document CHEMBL3124872, “Discovery and early development of TMC647055, a non-nucleoside inhibitor of the hepatitis C virus NS5B polymerase” (J Med Chem, 2014)
Active and inactive are the calls of the source. No cut-off for these calls is given here.

What was measured:
Homo sapiens [1] = assay: Toxicity in HCV genotype 1-infected patient assessed as effect on ECG profile at 500 to 1000 mg, po bid for 5 days followed by morning dose on day 6; type: organism-based; conditions: in vivo, 120 h
How it was run: (§1)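 HCV genotype 1-infected patients given oral b.i.d. doses of 500 or 1000 mg for 5 days plus a morning dose on day 6, in hydroxypropyl-β-cyclodextrin vehicle; adverse events with grading, laboratory parameters, vital signs, food consumption, appetite and ECG monitored.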

Homo sapiens [2] = assay: Toxicity in HCV genotype 1-infected patient assessed as effect on laboratory parameters at 500 to 1000 mg, po bid for 5 days followed by morning dose on day 6; type: organism-based; conditions: in vivo, 120 h; how it was run: as §1
Hepatitis C virus [3] = assay: Antiviral activity against Hepatitis C virus harboring NS5B M414T mutant infected in human HuH7 by luciferase reporter gene assay; type: functional, organism-based; conditions: Hepacivirus hominis; Huh-7
[4] = Drug uptake in Sprague-Dawley rat liver at 10 mg/kg, po after 7 hrs; type: ADME, organism-based; design: dose 10 mg/kg, route oral; conditions: read-out: Drug uptake
[5] = Cytotoxicity against human HuH7 cells; type: cell-based, Huh-7
[6] = Inhibition of His6-tagged Hepatitis C virus Con 1b NS5B delta21 RNA dependent RNA polymerase expressed in Escherichia coli Rosetta 2 (DE3) after 2 hrs by primer-dependent transcription assay in presence of 5'-biotinylated rG13 primer
Homo sapiens [7] = assay: Toxicity in HCV genotype 1-infected patient assessed as effect on vital signs at 500 to 1000 mg, po bid for 5 days followed by morning dose on day 6; type: organism-based; conditions: in vivo, 120 h; how it was run: as §1
[8] = Selectivity ratio of EC50 for Hepatitis C virus genotype 2b to EC50 for wild-type Hepatitis C virus Con 1b; type: functional
How it was run: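 Transient replicon assay using chimeric replicons carrying NS5B from genotype 2a or 2b patient isolates. EC50 was compared with that against the genotype 1b replicon.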

Hepatitis C virus [9] = assay: Antiviral activity against Hepatitis C virus genotype 1a infected in human HuH7 by transient replicon assay; type: functional, organism-based, Hepacivirus hominis; conditions: subtype 1a, Huh-7
How it was run: (§2)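 Transient replicon assay using chimeric replicons whose NS5B region is derived from patient isolates of the stated genotype.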

Hepatitis C virus [10] = assay: Antiviral activity against Hepatitis C virus harboring […] R155K mutant infected in human HuH7 by luciferase reporter gene assay; type: functional, organism-based; conditions: Hepacivirus hominis; Huh-7
Homo sapiens [11] = assay: Toxicity in HCV genotype 1-infected patient assessed as grade-3 adverse events at 500 to 1000 mg, po bid for 5 days followed by morning dose on day 6; type: organism-based; conditions: in vivo, 120 h; how it was run: as §1
[12] = Toxicity in rat after 5 days; type: organism-based; conditions: in vivo
[13] = Cytotoxicity against African green monkey Vero E6 cells after 3 days by resazurin-based fluorescence analysis; type: cell-based; conditions: chlorocebus sabaeus
Hepatitis C virus [14] = assay: Antiviral activity against Hepatitis C virus genotype 1b infected in human assessed as log10 reduction in HCV RNA level at 1000 mg, po bid for 5 days followed by morning dose on day 6 relative to control; type: functional, Hepacivirus hominis
How it was run: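 Oral b.i.d. dosing of HCV genotype 1-infected patients at 500 mg or 1000 mg for 5 days, plus a morning dose on day 6, in hydroxypropyl-β-cyclodextrin vehicle. Read-out was the median maximum decrease in plasma HCV RNA from baseline (log10), using patients with HCV RNA data available up to Day 6.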

[15] = Binding affinity to His6-tagged Hepatitis C virus Con 1b NS5B delta21 RNA dependent RNA polymerase expressed in Escherichia coli Rosetta 2 (DE3) by surface plasmon resonance analysis; design: species or system Hepatitis C virus (isolate Con1)
How it was run: (§3)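 Surface plasmon resonance binding to NS5B polymerase of the stated genotype; association and dissociation rate constants measured, from which Kd and residence half-life were derived; median Kd reported.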

[16] = Binding affinity to Hepatitis C virus genotype 2b NS5B by surface plasmon resonance analysis; design: species or system Hepatitis C virus subtype 2b; how it was run: as §3
Hepatitis C virus [17] = assay: Antiviral activity against Hepatitis C virus harboring NS5B S96T mutant infected in human HuH7 by luciferase reporter gene assay; type: functional, organism-based; conditions: Hepacivirus hominis; Huh-7
Hepatitis C virus [18] = assay: Antiviral activity against Hepatitis C virus genotype 1b infected in human HuH7 assessed as suppression of formation of resistant colonies at 1.5 uM preincubated for 2 weeks followed by 3 week rebound phase by RT-PCR analysis; type: functional, organism-based; conditions: Hepacivirus hominis, Huh-7
How it was run: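 Huh7-Luc genotype 1b replicon cells were incubated for 14 days with the NNI alone (up to 3.75 μM), with TMC435 alone, or with both. A 3-week rebound phase without inhibitor followed, tracking replicon RNA clearance. A parallel colony formation run exposed the cells for 2−3 weeks and scored resistant colonies.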

Hepatitis C virus [19] = assay: Antiviral activity against Hepatitis C virus genotype 1a infected in human HuH7-SG cells after 3 days by RT-PCR analysis; type: functional, organism-based, Hepacivirus hominis; conditions: subtype 1a, Huh-7, 72 h
Plasma = assay: Fraction unbound in human plasma; type: ADME, cell-free
[20] = Binding affinity to Hepatitis C virus genotype 1a NS5B by surface plasmon resonance analysis; design: species or system Hepatitis C virus subtype 1a; how it was run: as §3
Hepatitis C virus [21] = assay: Antiviral activity against Hepatitis C virus harboring […] Y93H mutant infected in human HuH7 by luciferase reporter gene assay; type: functional, organism-based; conditions: Hepacivirus hominis; Huh-7
Homo sapiens [22] = assay: Toxicity in HCV genotype 1-infected patient assessed as gastrointestinal side-effects at 500 to 1000 mg, po bid for 5 days followed by morning dose on day 6; type: organism-based; conditions: in vivo, 120 h; how it was run: as §1
Hepatitis C virus [23] = assay: Antiviral activity against Hepatitis C virus harboring NS5B C316Y mutant infected in human HuH7 by luciferase reporter gene assay; type: functional, organism-based; conditions: Hepacivirus hominis; Huh-7
Hepatitis C virus [24] = assay: Antiviral activity against Hepatitis C virus genotype 2a infected in human HuH7 by transient replicon assay; type: functional, organism-based, Hepacivirus hominis; conditions: Huh-7; how it was run: as §2
Homo sapiens [25] = assay: Toxicity in human assessed as effect on food consumption at 300 to 1250 mg, po bid for 5 days followed by morning dose on day 6; type: organism-based; conditions: in vivo, 120 h
How it was run: (§4)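 Healthy volunteers given oral b.i.d. doses of 300, 1000 or 1250 mg for 5 days plus a morning dose on day 6, in hydroxypropyl-β-cyclodextrin vehicle; adverse events, laboratory parameters, vital signs, food consumption, appetite, ECG and plasma 4-β-hydroxycholesterol (CYP3A4 induction marker) monitored.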

[26] = Cytotoxicity against HEK293T cells after 3 days by resazurin-based fluorescence analysis; type: cell-based, HEK-293T; conditions: human
Hepatitis C virus [27] = assay: Antiviral activity against Hepatitis C virus genotype 1b infected in human HuH7 assessed as clearance of replicon cells at 3.75 uM preincubated for 2 weeks followed by 3 week rebound phase by RT-PCR analysis; type: functional, organism-based; conditions: Hepacivirus hominis, Huh-7
How it was run: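 Clearance-and-rebound test in Huh7-Luc genotype 1b replicon cells. Cells were incubated with inhibitor (3.75 μM alone) for 14 days, then held for a 3-week rebound phase without inhibitor. Replicon RNA was followed for clearance and rebound.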

Hepatitis C virus [28] = assay: Antiviral activity against Hepatitis C virus genotype 1b infected in human HuH7 cells after 72 hrs by luciferase reporter gene assay in presence of 40% human plasma relative to control; type: functional, Hepacivirus hominis, Huh-7
Hepatitis C virus [29] = assay: Antiviral activity against Hepatitis C virus genotype 4a infected in human HuH7 by transient replicon assay; type: functional, organism-based, Hepacivirus hominis; conditions: Huh-7; how it was run: as §2
[30] = Binding affinity to Hepatitis C virus genotype 1b NS5B by surface plasmon resonance analysis; design: species or system Hepatitis C virus subtype 1b; how it was run: as §3
Homo sapiens [31] = assay: Toxicity in human assessed as effect on appetite at 300 to 1250 mg, po bid for 5 days followed by morning dose on day 6; type: organism-based; conditions: in vivo, 120 h; how it was run: as §4

COc1ccc2c(c1)C=C1Cn3c-2c(C2CCCCC2)c2ccc(cc23)C(=O)NS(=O)(=O)N(C)CCOCCN(C)C1=O [TMC-647055]
Activity (Homo sapiens [1]): Non-toxic
Activity (Homo sapiens [2]): Non-toxic
Activity (Hepatitis C virus [3]): Active
concentration at 7 h [4]: 7800 ng/g
CC50 [5]: 42100 nM
IC50 [6]: 34 nM
Activity (Homo sapiens [7]): Non-toxic
Ratio EC50 [8]: >200
EC50 (Hepatitis C virus [9]): 48 nM
Activity (Hepatitis C virus [10]): Active
Activity (Homo sapiens [11]): Non-toxic
NOAEL at 120 h [12]: ≤ 1000 mg/kg/day
CC50 at 72 h [13]: > 50000 nM
FC (Hepatitis C virus [14]): 3.4
Kd [15]: 4.1 nM
Kd [16]: 880 nM
Activity (Hepatitis C virus [17]): Active
Activity (Hepatitis C virus [18]): Active
EC50 (Hepatitis C virus [19]): 166 nM
Fu (Plasma): 0.3%
Kd [20]: 7.3 nM
Activity (Hepatitis C virus [21]): Active
Activity (Homo sapiens [22]): Toxic
Activity (Hepatitis C virus [23]): Active
EC50 (Hepatitis C virus [24]): 12500 nM
Activity (Homo sapiens [25]): Non-toxic
CC50 at 72 h [26]: > 50000 nM
Activity (Hepatitis C virus [27]): inactive
fold change (FC) (Hepatitis C virus [28]): 9
EC50 (Hepatitis C virus [29]): 97 nM
Kd [30]: 3.9 nM
Activity (Homo sapiens [31]): Non-toxic
